# Source: PubChem
# OX1R antag-1: antagonists of human orexin 1 receptor (OX1R); OX1R-expressing cells, FRET antagonist read-out; inhibition, % at 6.6 µM; 330,000 tested, 1.8% active; AID 485270, 2010; in the data active means inhibition mostly above about 38%, no sharp cut-off; inactive means mostly below about 40%
# OX1R antag-2: OX1R (HCRTR1) antagonists, primary screen, fluorescence, CHO/OX1R cells, Fluo-8 calcium, orexin A. Fluo-8 calcium fluorescence. Orexin/Hypocretin receptor type 1 (Homo sapiens), O43613. 330,000 tested, 0.43% active. inhibition, % at 5 µM;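 active means inhibition above its plate's threshold, mean inhibition of all tested compounds on the plate plus 3 SD, cut at about 37% in these data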
# TAAR1 antag: human TAAR1 antagonists, primary screen, Fluo-8 calcium fluorescence, CHO RD-HGA16 cells; 360,000 tested, 1.5% active; inhibition, % at 3 µM; antagonist; AID 624466, 2012; Trace amine-associated receptor 1 (Homo sapiens), Q96RJ0;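 active means inhibition above a per-plate cutoff, the mean inhibition of test compounds on that plate plus 3 SD, cut at about 49% in these data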
#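 Assay system: CHO-derived RD-HGA16 cells stably expressing human TAAR1 plus Gα16. Timing: 140 s kinetic read after compound, 140 s after agonist. Technique: kinetic Fluo-8 calcium fluorescence measurement. Measure: % inhibition of agonist calcium response.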
# TAAR1 ag: human TAAR1 agonists, primary screen, Fluo-8 calcium fluorescence, CHO RD-HGA16 cells; Trace amine-associated receptor 1 (Homo sapiens), Q96RJ0; vehicle wells 0%, saturating PEA agonist 100%; activation, % at 3 µM; 360,000 tested, 0.99% active;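 active means activation above the mean activation of all test compounds in the run plus 3 SD, cut at about 38% in these data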
#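 Signal – calcium-sensitive Fluo-8 signal, excitation 470-495, emission 515-575 nm · System – RD-HGA16 (CHO) cells co-expressing Gα16 and hTAAR1 · Incubation – 17-24 h seeding, 75 min 37 °C dye, 30 min RT · Compound dosing – 3 µM single concentration · Repeats – no replicates (n 1)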
# CHO parental Ca: ATP-evoked calcium signal inhibitors, parental CHO, primary screen, counter-screen for OX1R antagonist project, cell-based, fluorescence, Fluo-8 calcium dye | parental CHO-K1, ATP-induced calcium, Fluo-8 fluorescence | inhibition, % at 5.6 µM | 330,000 tested, 0.63% active | AID 463079, 2010;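 active means inhibition above that plate's mean sample inhibition plus 3 SD, cut at about 26% in these data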
#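 Assay system – parental CHO cells · Reagent – ATP stimulus · Detection – intracellular calcium via Fluo-8 no-wash fluorescent dye · Evaluation – percent inhibition of ATP-evoked calcium rise, normalized to controls · Controls – ATP wells versus no-ATP DMSO wells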
# GPR7 antagonist: GPR7 receptor antagonists, primary screen, cell-based, fluorescence, single concentration. Neuropeptides B/W receptor type 1 (Homo sapiens), P48145. GPR7-expressing cells, fluorescence antagonist assay. inhibition, % at 4.4 µM. 290,000 tested, 1.1% active. AID 1861, 2009; in the data active means inhibition above about 16%, passing the limit was not always enough;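 further: cells stimulated with the agonist NPW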
# Target sequence (P48145 whole entry, looked up): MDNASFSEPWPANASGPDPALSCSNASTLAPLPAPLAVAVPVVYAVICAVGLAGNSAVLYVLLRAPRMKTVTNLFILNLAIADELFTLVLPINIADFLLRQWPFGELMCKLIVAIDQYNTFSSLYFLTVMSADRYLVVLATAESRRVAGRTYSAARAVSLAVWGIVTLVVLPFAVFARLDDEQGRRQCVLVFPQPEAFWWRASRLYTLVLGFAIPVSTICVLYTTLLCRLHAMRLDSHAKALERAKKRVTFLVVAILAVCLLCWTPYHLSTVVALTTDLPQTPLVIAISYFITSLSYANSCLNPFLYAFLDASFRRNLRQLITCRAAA
# Hits are given with their value; - = inactive; . = no result shown. An excerpt weighted towards active compounds, which were near 4.5% of everything screened.
SMILES,OX1R antag-1,OX1R antag-2,TAAR1 antag,TAAR1 ag,CHO parental Ca,GPR7 antagonist
O=S(=O)(NCCc1ccccc1)c1cccc2nsnc12,-,-,-,-,-,-
O=C(N/N=C\c1cc(Br)cs1)c1ccncc1,-,-,-,-,-,-
CC1Cc2ccccc2N1C(=O)CN(C)S(=O)(=O)c1cccc2cccnc12 (centres undefined),56,-,-,-,-,-
O=c1[nH]c(=O)n(C(c2ccccc2)c2ccccc2)cc1Br,-,-,-,-,-,-
O=C(Cc1ccc(Cl)cc1)NC1CCCCCC1,-,-,-,-,-,-
Clc1ccc(OCCSc2ncccn2)cc1,-,-,-,-,-,-
O=C(Cn1nc(C(F)(F)F)c2c1CCC2)N1CCN(c2ccccc2)CC1,-,-,-,-,-,-
COc1ccccc1C(CC(=O)Nc1ccc(Cl)cc1)c1ccc(OC(C)C)cc1 (centres undefined),-,-,-,-,-,-
CCCCOc1ccc(C(=O)NC)cc1,-,-,-,-,-,-
Cc1ccc(-c2cc3cccc[n+]3cc2-c2ccc(C)cc2)cc1,-,-,-,-,-,21.5
CCn1c(SCC(=O)N2c3ccccc3CCc3ccccc32)nc2c1c(=O)n(C)c(=O)n2C,-,-,-,-,-,-
Cn1c(=O)c2c(nc3n2CC(O)CN3c2ccc(O)cc2)n(C)c1=O (centres undefined),-,-,-,-,-,-
Cc1ccc(C2OC3=C(C(=O)CC(C)(C)C3)C(N)=C2C#N)o1 (centres undefined),-,-,-,-,-,-
CC(=O)N1CCN(c2ccc(NCc3ccc(-c4ccc(Br)cc4)o3)cc2)CC1,-,-,58,-,-,.
Oc1ccc(C[C@H]2CNCCN2CCC23CC4CC(CC(C4)C2)C3)cc1,-,-,-,-,-,.
COc1ccc(C2NCCc3c2[nH]c2ccccc32)cc1COc1ccc(F)cc1 (centres undefined),-,-,-,49,32,46
COc1cccc(/C=N/NC(=O)C(=O)NCc2ccco2)c1O,41,-,-,-,-,-
COc1cccc(CNCC(O)COc2ccc(C(=O)c3ccccc3)cc2)c1 (centres undefined),-,-,-,-,-,-
O=C(Nc1cccc2ccccc12)c1ccc([N+](=O)[O-])o1,-,-,-,-,-,-
C=CCn1c(=N)c(C(=O)NCCCOC)cc2c(=O)n3cccc(C)c3nc21,61.0,-,-,-,-,-
Nc1nonc1-n1nnc(C(=O)N/N=C/c2cccc(F)c2)c1-c1ccc2c(c1)OCO2,-,-,-,44.1,-,-
Cc1ccc(-n2sc3cc(F)ccc3c2=O)c(C)c1,.,.,-,48.6,.,.
C=CCn1c(=N)n(CC(=O)c2cccc([N+](=O)[O-])c2)c2ccccc21,38.6,-,-,-,-,-
COc1ccc(CNc2nc(-c3ccccc3)nn2C(=O)c2ccc([N+](=O)[O-])cc2)cc1,-,-,-,-,-,-
COC(=O)c1sccc1-c1ccc(C(=O)Nc2ccccc2)o1,59,-,-,-,-,-
SMILES,OX1R antag-1,OX1R antag-2,TAAR1 antag,TAAR1 ag,CHO parental Ca,GPR7 antagonist
c1ccc(-c2nc3nonc3nc2-c2ccccc2)cc1,40,-,-,-,-,-
COc1ccc(C(=O)Nc2ccccc2C(=O)NCc2ccco2)cc1OC,-,-,54,-,-,-
COc1ccc(Cc2nnc(NC(=O)c3cccc([N+](=O)[O-])c3C)s2)cc1,-,-,-,61,-,-
O=C(c1cccc(F)c1)N1CCN(C2CCCCC2)CC1,-,-,-,-,-,-
CN(C)CCNC(=O)c1coc(=O)c(Br)c1,-,-,-,-,-,-
CCN=C1SC(C(=O)Nc2cccc(C)c2)CC(=O)N1CC (centres undefined),-,-,62.6,-,-,-
Cc1noc(C)c1CSc1nc2ccccc2nc1NS(=O)(=O)c1ccc(Cl)cc1,60.8,-,.,.,-,-
